Reference: ChEMBL document CHEMBL1141586, “Design and optimization of imidazole derivatives as potent CXCR3 antagonists” (Bioorg Med Chem Lett, 2008)
≈ marks a conversion by molar mass, not a printed value.

Key:
[1] = biological target: T1, C-X-C chemokine receptor type 3 (Homo sapiens, UniProt P49682); test: Displacement of [125I]IP10 from human recombinant CXCR3 receptor expressed in IL2-activated human PBMC in presence of plasma
T1 sequence (P49682 whole entry): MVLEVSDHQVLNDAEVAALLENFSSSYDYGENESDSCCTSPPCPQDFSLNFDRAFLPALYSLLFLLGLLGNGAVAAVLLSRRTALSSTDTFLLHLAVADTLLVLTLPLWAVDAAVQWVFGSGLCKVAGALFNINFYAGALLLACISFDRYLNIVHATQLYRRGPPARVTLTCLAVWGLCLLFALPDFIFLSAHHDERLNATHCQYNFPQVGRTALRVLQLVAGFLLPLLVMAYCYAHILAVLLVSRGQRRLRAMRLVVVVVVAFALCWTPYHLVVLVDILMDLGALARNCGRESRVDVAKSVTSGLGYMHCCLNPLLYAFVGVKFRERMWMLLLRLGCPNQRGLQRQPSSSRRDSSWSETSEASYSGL
Summary of the method: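 PBMC were activated for 14 days with anti-CD3 mAb and recombinant human IL-2, then co-incubated with antagonist and recombinant human 125I-IP10 for 2 h at room temperature in EDTA-anticoagulated human plasma (from frozen stocks). Cells were filter-harvested and bound radioactivity counted by scintillation. IC50 is the mean of three experiments.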

[2] = biological target: T1, C-X-C chemokine receptor type 3; test: Displacement of [125I]IP10 from human recombinant CXCR3 receptor expressed in IL2-activated human PBMC
Liver microsomes = test: Metabolic stability in human liver microsomes assessed as decrease in glutathione conjugate formation; assay type: ADME, Microsome; parameters: scale not given: the % may be the effect or the level left
[3] = biological target: T2, C-X-C chemokine receptor type 3 (Homo sapiens) (UniProt P49682); test: Antagonist activity at human CXCR3 receptor assessed as ITAC-induced cellular migration in PBMC in presence of plasma; assay type: functional
T2 sequence (whole entry): T1 sequence (P49682 whole entry)

Rattus norvegicus [4] = test: AUC in rat at 0.5 mg/kg, iv; assay type: ADME, organism-based, Plasma; parameters: dose 0.5 mg/kg, route intravenous; details: in vivo
Summary of the method: (§1)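 Rats given a single intravenous dose of 0.5 mg/kg; clearance, AUC and mean residence time derived from plasma exposure; n = 2 animals.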

[5] = Membrane permeability by PAMPA assay; assay type: ADME; details: read-out: permeability
Summary of the method: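 PAMPA: passive permeation across an artificial phospholipid bilayer membrane; result expressed in 10^-6 cm/s.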

[6] = AUC in rat at 2 mg/kg, po; assay type: ADME, organism-based; parameters: dose 2 mg/kg, route oral; details: plasma
[7] = Solubility at pH 7.4; assay type: physicochemical; details: buffer
Summary of the method: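 10 mM DMSO stock added to pH 7.4 assay buffer, final DMSO about 1%. Compound concentration in the supernatant is measured.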

Rattus norvegicus [8] = test: Clearance in rat at 0.5 mg/kg, iv; assay type: ADME, organism-based; parameters: dose 0.5 mg/kg, route intravenous; details: in vivo; summary of the method: as §1
[9] = Oral bioavailability in rat at 2 mg/kg; assay type: ADME, organism-based; details: in vivo
[10] = Mean residence time in rat at 2 mg/kg, po; assay type: ADME, organism-based; parameters: dose 2 mg/kg, route oral; details: in vivo
[11] = Mean residence time in rat at 0.5 mg/kg, iv; assay type: ADME, organism-based; parameters: dose 0.5 mg/kg, route intravenous; details: in vivo; summary of the method: as §1

Compound: CCS(=O)(=O)CCN(C(=O)Cc1ccc(F)c(C(F)(F)F)c1)[C@H](C)c1nc(C2CC2)c(-c2ccccc2)n1-c1ccc(C#N)cc1
- IC50 [1]: 10000 nM
- IC50 [2]: 752 nM

Compound: CCOc1ccc(-n2cc(-c3ccccc3)nc2[C@@H](C)N(CCS(=O)(=O)CC)C(=O)Cc2ccc(OC(F)(F)F)cc2)cc1
- IC50 [1]: 45 nM
- IC50 [2]: 7.1 nM

Compound: CCOc1ccc(-n2cc(-c3ccccc3)nc2[C@@H](C)N(C[C@H]2CCCN2)C(=O)Cc2ccc(F)c(C(F)(F)F)c2)cc1
- IC50 [1]: 36 nM
- IC50 [2]: 46 nM

Compound: CCOc1ccc(-n2cc(-c3ccccc3)nc2[C@@H](C)N(C[C@@H]2CCCN2C)C(=O)Cc2ccc(F)c(C(F)(F)F)c2)cc1
- IC50 [1]: 31 nM
- IC50 [2]: 6.4 nM

Compound: CCOCCN(C(=O)Cc1ccc(F)c(C(F)(F)F)c1)[C@H](C)c1nc(-c2ccccc2)cn1-c1ccc(OCC)cc1
- IC50 [1]: 202 nM
- IC50 [2]: 11 nM

Compound: CCOc1ccc(-n2cc(-c3ccccc3)nc2[C@@H](C)N(Cc2ccncc2)C(=O)Cc2ccc(F)c(C(F)(F)F)c2)cc1
- IC50 [1]: 129 nM
- IC50 [2]: 35 nM

Compound: CCS(=O)(=O)CCN(C(=O)Cc1ccc(F)c(C(F)(F)F)c1)[C@H](C)c1nc(C2CC2)c(C#N)n1-c1ccc(C#N)cc1
- IC50 [1]: 276 nM
- Activity (Liver microsomes): 0%
- IC50 [2]: 72 nM

Compound: CCOc1ccc(-n2cc(-c3ccccc3)nc2[C@@H](C)N(C[C@H]2CCCN2C)C(=O)Cc2ccc(F)c(C(F)(F)F)c2)cc1
- IC50 [1]: 81 nM
- IC50 [2]: 14 nM

Compound: CCS(=O)(=O)CCN(C(=O)Cc1ccc(F)c(C(F)(F)F)c1)[C@H](C)c1nc(C(C)(C)C)cn1-c1ccc(C#N)cc1
- IC50 [1]: 21 nM
- IC50 [2]: 2.5 nM
- Activity [3]: 100 nM

Compound: CCc1c(C2CC2)nc([C@@H](C)N(CCS(=O)(=O)CC)C(=O)Cc2ccc(F)c(C(F)(F)F)c2)n1-c1ccc(C#N)cc1
- IC50 [1]: 16 nM
- Activity (Liver microsomes): 14%
- IC50 [2]: 3.2 nM
- Activity [3]: 29 nM

Compound: CCOc1ccc(-n2cc(-c3ccccc3)nc2[C@@H](C)N(CCS(=O)(=O)CC)C(=O)Cn2ccc(C(F)(F)F)n2)cc1
- IC50 [1]: 1120 nM
- IC50 [2]: 40 nM

Compound: CCS(=O)(=O)CCN(C(=O)Cc1ccc(F)c(C(F)(F)F)c1)[C@H](C)c1nc(C2CC2)c(CO)n1-c1ccc(C#N)cc1
- IC50 [1]: 33 nM
- Activity (Liver microsomes): 1%
- IC50 [2]: 10 nM
- Activity [3]: 113 nM

Compound: CCS(=O)(=O)CCN(C(=O)Cc1ccc(F)c(C(F)(F)F)c1)[C@H](C)c1nc(C2CC2)c(C(F)(F)F)n1-c1ccc(C#N)cc1
- IC50 [1]: 45 nM
- Activity (Liver microsomes): 0%
- IC50 [2]: 19 nM
- Activity [3]: 268 nM

Compound: CCOc1ccc(-n2cc(-c3ccccc3)nc2[C@@H](C)N(Cc2cccnc2)C(=O)Cc2ccc(F)c(C(F)(F)F)c2)cc1
- IC50 [1]: 91 nM
- IC50 [2]: 11 nM

Compound: CCS(=O)(=O)CCN(C(=O)Cc1ccc(F)c(C(F)(F)F)c1)[C@H](C)c1nc(-c2ccccc2)cn1-c1ccc(C#N)cc1
- AUC (Rattus norvegicus [4]): 92 ng·h/mL
- IC50 [1]: 14 nM
- Papp [5]: 0.9 ×10⁻⁶ cm/s
- AUC [6]: 11 ng·h/mL
- solubility [7]: 0.5 µg/mL (≈ 0.816 µM)
- CL (Rattus norvegicus [8]): 91.7 mL/min/kg
- IC50 [2]: 0.7 nM
- Activity [3]: 10 nM
- bioavailability [9]: 3%
- MRT [10]: 0.9 h
- MRT [11]: 0.3 h

Compound: CCS(=O)(=O)CCN(C(=O)Cc1ccc(F)c(C(F)(F)F)c1)[C@H](C)c1nc(C(C)C)cn1-c1ccc(C#N)cc1
- IC50 [1]: 19 nM
- IC50 [2]: 2.6 nM
- Activity [3]: 54 nM

Compound: CCOc1ccc(-n2cc(-c3ccccc3)nc2[C@@H](C)N(CCS(=O)(=O)CC)C(=O)Cn2cc(-c3ccccc3)nn2)cc1
- IC50 [1]: 49 nM
- IC50 [2]: 5.6 nM

Compound: CCS(=O)(=O)CCN(C(=O)Cc1ccc(F)c(C(F)(F)F)c1)[C@H](C)c1nc(C2CC2)c(Cl)n1-c1ccc(C#N)cc1
- AUC (Rattus norvegicus [4]): 219
- IC50 [1]: 24 nM
- Activity (Liver microsomes): 0%
- AUC [6]: 225 ng·h/mL
- CL (Rattus norvegicus [8]): 38.3 mL/min/kg
- IC50 [2]: 7.8 nM
- Activity [3]: 80 nM
- bioavailability [9]: 26%
- MRT [10]: 5.4 h
- MRT [11]: 1.3 h

Compound: CCOc1ccc(-n2cc(-c3ccccc3)nc2[C@@H](C)N(CCCS(=O)(=O)CC)C(=O)Cc2ccc(F)c(C(F)(F)F)c2)cc1
- IC50 [1]: 18 nM
- IC50 [2]: 2.4 nM

Compound: CCOc1ccc(-n2cc(-c3ccccc3)nc2[C@@H](C)N(CCS(=O)(=O)CC)C(=O)Cc2ccc(F)c(C(F)(F)F)c2)cc1
- IC50 [1]: 4.5 nM
- IC50 [2]: 0.4 nM

Compound: CCOc1ccc(-n2cc(-c3ccccc3)nc2[C@@H](C)N(C[C@@H]2CCCN2)C(=O)Cc2ccc(F)c(C(F)(F)F)c2)cc1
- IC50 [1]: 20 nM
- IC50 [2]: 11 nM

Compound: CCOc1ccc(-n2ccnc2[C@@H](C)N(Cc2cccnc2)C(=O)Cc2ccc(F)c(C(F)(F)F)c2)cc1
- IC50 [2]: 1800 nM

Compound: CCOc1ccc(-n2cc(-c3ccccc3)nc2[C@@H](C)N(Cc2ccccn2)C(=O)Cc2ccc(F)c(C(F)(F)F)c2)cc1
- IC50 [1]: 1180 nM
- IC50 [2]: 80 nM

Compound: CCS(=O)(=O)CCN(C(=O)Cc1ccc(F)c(C(F)(F)F)c1)[C@H](C)c1nc(-c2cccnc2)cn1-c1ccc(C#N)cc1
- IC50 [1]: 29 nM
- IC50 [2]: 2.3 nM
- Activity [3]: 91 nM

Compound: CCOc1ccc(-n2cc(-c3ccccc3)nc2[C@@H](C)N(CCS(=O)(=O)CC)C(=O)Cn2cnc(-c3ccccc3)c2)cc1
- IC50 [1]: 24 nM
- IC50 [2]: 4.8 nM

Compound: CCS(=O)(=O)CCN(C(=O)Cc1ccc(F)c(C(F)(F)F)c1)[C@H](C)c1nc(C2CC2)c(C(F)F)n1-c1ccc(C#N)cc1
- AUC (Rattus norvegicus [4]): 237 ng·h/mL
- IC50 [1]: 18 nM
- Activity (Liver microsomes): 0%
- AUC [6]: 456 ng·h/mL
- CL (Rattus norvegicus [8]): 36.7 mL/min/kg
- IC50 [2]: 12 nM
- Activity [3]: 20 nM
- bioavailability [9]: 48%
- MRT [10]: 2.4 h
- MRT [11]: 0.9 h

Compound: CCS(=O)(=O)CCN(C(=O)Cc1ccc(F)c(C(F)(F)F)c1)[C@H](C)c1nc(C2CC2)cn1-c1ccc(C#N)cc1
- AUC (Rattus norvegicus [4]): 149 ng·h/mL
- IC50 [1]: 37 nM
- Papp [5]: 5.1 ×10⁻⁶ cm/s
- Activity (Liver microsomes): 44%
- AUC [6]: 95 ng·h/mL
- solubility [7]: 32 µg/mL (≈ 55.5 µM)
- CL (Rattus norvegicus [8]): 55 mL/min/kg
- IC50 [2]: 6.6 nM
- Activity [3]: 53 nM
- bioavailability [9]: 16%
- MRT [10]: 2.4 h
- MRT [11]: 1 h

Compound: CCS(=O)(=O)CCN(C(=O)Cc1ccc(F)c(C(F)(F)F)c1)[C@H](C)c1nc(-c2ccccn2)cn1-c1ccc(C#N)cc1
- IC50 [1]: 43 nM
- IC50 [2]: 4 nM
- Activity [3]: 33 nM

Compound: CCOc1ccc(-n2cc(-c3ccccc3)nc2[C@@H](C)N(CCS(=O)(=O)CC)C(=O)Cn2nnc(C3CC3)n2)cc1
- IC50 [1]: 1660 nM
- IC50 [2]: 44 nM

Compound: C=Cc1c(C2CC2)nc([C@@H](C)N(CCS(=O)(=O)CC)C(=O)Cc2ccc(F)c(C(F)(F)F)c2)n1-c1ccc(C#N)cc1
- IC50 [1]: 22 nM
- Activity (Liver microsomes): 8%
- IC50 [2]: 3.8 nM
- Activity [3]: 45 nM

Compound: CCOc1ccc(-n2cc(-c3ccccc3)nc2[C@@H](C)N(CCS(=O)(=O)CC)C(=O)Cn2nnc(-c3ccc(C(F)(F)F)cc3)n2)cc1
- IC50 [1]: 19 nM
- IC50 [2]: 2.1 nM

Compound: CCOc1ccc(-n2cc(-c3ccccc3)nc2[C@@H](C)N(CCS(=O)(=O)CC)C(=O)Cn2nnc(-c3ccc(F)cc3)n2)cc1
- IC50 [1]: 47 nM
- IC50 [2]: 5 nM

Compound: CCS(=O)(=O)CCN(C(=O)Cc1ccc(F)c(C(F)(F)F)c1)[C@H](C)c1nc(C2CC2)c(CF)n1-c1ccc(C#N)cc1
- IC50 [1]: 28 nM
- IC50 [2]: 8 nM
- Activity [3]: 119 nM

Compound: CCOc1ccc(-n2cc(-c3ccccc3)nc2[C@@H](C)N(CCS(=O)(=O)CC)C(=O)Cn2nnc(-c3ccccc3)n2)cc1
- IC50 [1]: 69 nM
- IC50 [2]: 9.4 nM
